Each structure is given as a SMILES string. Activity calls are given as the source filed them. The rule behind the calls is not given here.

The subject of assay [1] is HCT-116. The assay is described as follows: Cytotoxicity against human HCT116 cells at 20 uM after 48 hrs by sulforhodamine B assay. Type of assay: functional. In a few lines:
(§1)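 Cells grown in RPMI-1640 with 10% FCS and 1% penicillin-G at 37 °C, 5% CO2. Seeded at 8000–14 000 cells/100 μL and exposed for 48 h. Fixed with ice-cold TCA for 1 h at 4 °C, stained with 0.4% SRB for 0.5 h at room temperature, washed with 1% acetic acid, bound dye solubilised in 10 mM Tris pH 10.05, read at 540 nm.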

Assay [2] has as its system THP-1. Description: Cytotoxicity against human THP1 cells at 20 uM after 48 hrs by sulforhodamine B assay. Type of assay: functional. The procedure, abridged: as §1
In assay [3] the test system is A549. Description: Cytotoxicity against human A549 cells at 20 uM after 48 hrs by sulforhodamine B assay. The assay is classed as functional. The procedure, abridged: as §1
The test system of assay [4] is PC-3. The assay is described as follows: Cytotoxicity against human PC3 cells at 1 uM after 48 hrs by sulforhodamine B assay. The assay is classed as functional. In a few lines:
(§2)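 Cells kept in RPMI-1640 with 10% FCS and 1% penicillin-G at 37 °C under 5% CO2. Seeded at 8000–14 000 cells/100 μL and exposed for 48 h. Fixed with ice-cold TCA for 1 h at 4 °C, then water-washed and stained with 0.4% SRB for 0.5 h at room temperature. Unbound dye removed with 1% acetic acid; bound dye dissolved in 10 mM Tris (pH 10.05) and read at 540 nm.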

For assay [5], the system named is HCT-116. The assay is described as follows: Cytotoxicity against human HCT116 cells at 50 uM after 48 hrs by sulforhodamine B assay. Type of assay: functional. The procedure, abridged:
as §2

For assay [6], the system named is PC-3. Description: Cytotoxicity against human PC3 cells at 50 uM after 48 hrs by sulforhodamine B assay. Type of assay: functional. The procedure, abridged:
as §2

The test system of assay [7] is THP-1. Description: Cytotoxicity against human THP1 cells at 50 uM after 48 hrs by sulforhodamine B assay. The assay is classed as functional. The procedure, abridged:
as §2

Assay [8] relates to A549. Description: Cytotoxicity against human A549 cells at 50 uM after 48 hrs by sulforhodamine B assay. Type of assay: functional. The procedure, abridged: as §2
Assay [9] deals with SK-HEP1. Description: Cytotoxicity against human SKHEP1 cells at 50 uM after 48 hrs by sulforhodamine B assay. The assay is classed as functional. In a few lines: as §2
Assay [10] concerns the target T1, Tubulin (Homo sapiens) (UniProt P68371+Q9H4B7+P0DPH7+P68366+Q13509+Q71U36+P04350+Q3ZCM7+P07437+P68363+Q9BQE3+Q6PEY2+Q13885+Q9BVA1+Q9BUF5). The assay is described as follows: Inhibition of tubulin in human THP1 cells assessed as disruption and loss of microtubule organization at 50 uM after 48 hrs by immunofluorescence microscopic analysis. Type of assay: cell-based. As to conditions: THP-1. In a few lines: (§3)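 THP-1 seeded at 1 × 10^5 cells/well on coverslips and allowed to adhere for 24 h before treatment. Fixed in 4% paraformaldehyde for 10 min, permeabilized with 0.5% Triton-X for 5 min and blocked with 10% goat serum. Probed with anti-α-tubulin (1:100, 1 h) then Alexa Fluor 488 secondary (1:500, 1 h), counterstained with DAPI 1 μg/mL and imaged by confocal microscopy. Three separate experiments.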

In assay [11] the test system is HL-60. Description: Induction of apoptosis in human HL60 cells assessed as condensation and fragmentation of nuclei at 50 uM after 30 hrs by DAPI staining based inverted fluorescence microscopy. Type of assay: functional, cell-based. In a few lines:
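HL-60 seeded at 2 × 10^5 cells/mL in medium with 10% FCS and treated for 30 h at 37 °C, added from DMSO stock; controls got DMSO vehicle only. Air-dried smears fixed in methanol at −20 °C for 20 min, stained with DAPI 1 μg/mL in PBS for 20 min at room temperature in the dark, mounted in glycerol–PBS (1:1) and viewed by inverted fluorescence microscopy (40×).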

In assay [12] the test system is HL-60. The assay is described as follows: Induction of apoptosis in human HL60 cells assessed as condensation, smoothening of the cell surface, blebbing of plasma membrane and formation of apoptotic bodies at 50 uM after 30 hrs by scanning electron microscopy. The assay is classed as functional, cell-based.
Assay [13] has as its system HL-60. Description: Induction of apoptosis in human HL60 cells assessed as condensation, smoothening of the cell surface, blebbing of plasma membrane at 30 uM after 30 hrs by scanning electron microscopy. The assay is classed as functional, cell-based.
In assay [14] the test system is THP-1. Description: Cytotoxicity against human THP1 cells at 1 uM after 48 hrs by sulforhodamine B assay. The assay is classed as functional. In a few lines: as §2
Assay [15] concerns A549. Description: Cytotoxicity against human A549 cells at 1 uM after 48 hrs by sulforhodamine B assay. The assay is classed as functional. The procedure, abridged:
as §2

In assay [16] the target is T1, Tubulin (Homo sapiens). The assay is described as follows: Stabilization of tubulin polymerization in human THP1 cells at 1 uM after 24 hrs by immunofluorescence microscopic analysis. Type of assay: cell-based. As to conditions: THP-1. In a few lines: as §3
Assay [17] deals with HCT-116. Description: Cytotoxicity against human HCT116 cells at 1 uM after 48 hrs by sulforhodamine B assay. The assay is classed as functional. The procedure, abridged: as §2

With `O=c1[nH]cc(F)c(=O)[nH]1` [FLUOROURACIL], the results for the Activity in assay [1], in [2] and in assay [3] were 55%, 84% and 22%, respectively.
`CO[C@@]12[C@H](COC(N)=O)C3=C(C(=O)C(C)=C(N)C3=O)N1C[C@@H]1N[C@@H]12` [MITOMYCIN] registered an Activity in assay [4] of 59%.
With `C[C@@H]1C[C@H]2CC(=O)C[C@H](C2)O1`, the Activity amounted to 59% in assay [5]; 23% in assay [6]; 0% in [7]; 71% in [8]; 26% in assay [9]. The microtubule disruption entry in assay [10] was “Active”. Besides, the result in [11], in assay [12] and in assay [13] was Active.
Turning to `CC(=O)O[C@H]1C(=O)[C@@]2(C)[C@H]([C@H](OC(=O)c3ccccc3)[C@]3(O)C[C@H](OC(=O)[C@H](O)[C@@H](NC(=O)c4ccccc4)c4ccccc4)C(C)=C1C3(C)C)[C@]1(OC(C)=O)CO[C@@H]1C[C@@H]2O` [PACLITAXEL], the Activity in assay [14] is recorded as 71%; in [15], 82%; in assay [17], 72%. Further, the result in assay [16] was Active.
Turning to `CC1=C[C@H](O)[C@@H]2O[C@@H]2C1=O`, the Activity in assay [5] stood at 56%; in assay [6] it was 22%; in [7], 50%; in assay [8], 98%; in [9], 100%. Moreover, the microtubule disruption entry in assay [10] is “Active”. For the same compound, the result in assay [11], in [12] and in [13] was Active.
For the compound `C[C@H]1C[C@H]2CCCC(O)=C2C(=O)O1`, the Activity in [5] was 44%; in assay [6] it was 23%; in [7] it was 54%; in assay [8], 15%; in [9], 23%. Besides, in assay [10], the microtubule disruption result is “Active”. The outcome in assay [11], in assay [12] and in assay [13] was Active.
On to `C[C@H]1C[C@H]2CC[C@H](O)C(O)=C2C(=O)O1`, for which the Activity in assay [5] amounted to 35%; in [6] it was 34%; in assay [7], 40%; in assay [8], 35%; in assay [9], 3%. Besides, the microtubule disruption entry in [10] is “Active”. The result in [11], in assay [12] and in assay [13] was Active.

Values taken from ChEMBL document CHEMBL2331415, “Tubulin inhibitors from an endophytic fungus isolated from Cedrus deodara” (2013).
